These results are taken from ChEMBL document CHEMBL3525946, “Species comparison of in vivo P-glycoprotein-mediated brain efflux using mdr1a-deficient rats and mice” (Drug Metab Dispos, 2012).

Data set [1] in a line: Percentage unbound in Crl:NMRI(Han) mouse plasma at 1 uM after 5 hrs by equilibrium dialysis method. Type of data set: ADME, cell-free. An outline of the steps:
(§1)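 Equilibrium dialysis (12-14 kDa membrane) of plasma or brain homogenate from naïve male Sprague-Dawley rats or Crl:NMRI(Han) mice. Donor side spiked to 1 µM final; receiver phosphate buffer pH 7.4; 37°C for 5 h. Buffer phase quantified by LC-MS. Brain fu corrected for homogenate dilution to intact tissue. Mean of two independent determinations.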

A short description of data set [2]: Total plasma concentration in wild type Sprague-Dawley rat expressing Abcb1a at 9 mg/kg/day administered through continuous minipump treatment for 3 days by UPLC-MS analysis. The following applies: other: continuous minipump. Type of data set: ADME, organism-based. The gist of the method:
(§2)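 Drug was infused subcutaneously by osmotic minipump for 3 days to steady state, at 1 µl/h in mice and 10 µl/h in rats, with doses derived from body weight and delivery rate. Animals were decapitated. Plasma came from EDTA trunk blood spun at 5000 g for 10 min at 4 °C. Whole brain was homogenised 1:4 in 70% acetonitrile and the supernatant kept. Samples were protein-precipitated with internal standard and analysed by UPLC. n=3-5, mean ± SEM.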

Data set [3] is described as follows: Total drug level in wild type Sprague-Dawley rat brain expressing Abcb1a at 9 mg/kg/day administered through continuous minipump treatment for 3 days by UPLC-MS analysis. The settings on record: other: continuous minipump, read-out: Drug uptake. Type of data set: ADME, organism-based. An outline of the steps:
as §2

Data set [4] is described as follows: Total plasma concentration in mdr1a-deficient rat at 9 mg/kg/day administered through continuous minipump treatment for 3 days by UPLC-MS analysis. The following applies: other: continuous minipump. Type of data set: ADME, organism-based. An outline of the steps:
as §2

A short description of data set [5]: Total drug level in mdr1a-deficient rat brain at 9 mg/kg/day administered through continuous minipump treatment for 3 days by UPLC-MS analysis. Type of data set: ADME, organism-based. The settings on record: other: continuous minipump, read-out: Drug uptake. An outline of the steps: as §2
Data set [6] is described as follows: Total plasma concentration in wild type Crl:CF1 mouse expressing Abcb1a mutant at 6 mg/kg/day administered through continuous minipump treatment for 3 days by UPLC-MS analysis. In kind it is ADME, organism-based. The following applies: other: continuous minipump. The gist of the method:
(§3)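 Subcutaneous osmotic minipump infusion for 3 days to steady state, implanted under isoflurane (rats 10 µl/h, mice 1 µl/h). Mdr1a-deficient (SD-Abcb1a knockout rats; Crl:CF1-Abcb1a mutant mice) and wild-type animals, n=3-5 per group. After decapitation, EDTA plasma and whole brain (homogenized 1:4 in 70% acetonitrile) were precipitated with internal standard. Parent and metabolites quantified by UPLC-MS. Mean ± SEM.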

Data set [7] is described as follows: Total drug level in wild type Crl:CF1 mouse brain expressing Abcb1a mutant at 6 mg/kg/day administered through continuous minipump treatment for 3 days by UPLC-MS analysis. The settings on record: other: continuous minipump, read-out: Drug uptake. In kind it is ADME, organism-based. The gist of the method: as §3
Data set [8] can be described thus: Total plasma concentration in mdr1a-deficient mouse at 6 mg/kg/day administered through continuous minipump treatment for 3 days by UPLC-MS analysis. Type of data set: ADME, organism-based. The settings on record: other: continuous minipump. The gist of the method:
as §3

The nature of data set [9]: Total drug level in mdr1a-deficient mouse brain at 6 mg/kg/day administered through continuous minipump treatment for 3 days by UPLC-MS analysis. Type of data set: ADME, organism-based. The settings on record: other: continuous minipump, read-out: Drug uptake. The gist of the method: as §3
Data set [10] can be described thus: Percentage unbound in Sprague-Dawley rat plasma at 1 uM after 5 hrs by equilibrium dialysis method. Type of data set: ADME, cell-free. The gist of the method: as §1
A short description of data set [11]: Percentage unbound in Sprague-Dawley rat brain at 1 uM after 5 hrs by equilibrium dialysis method. Type of data set: ADME, tissue-based. The gist of the method:
as §1
A general note: Equilibrium dialysis compares concentrations on both sides of a semipermeable membrane.

A short description of data set [12]: Percentage unbound in Crl:NMRI(Han) mouse brain at 1 uM after 5 hrs by equilibrium dialysis method. In kind it is ADME, tissue-based. An outline of the steps: as §1
A short description of data set [13]: Total plasma concentration in wild type Sprague-Dawley rat expressing Abcb1a treated with venlafaxine at 9 mg/kg/day administered through continuous minipump treatment for 3 days by UPLC-MS analysis. In kind it is ADME, organism-based. The following applies: other: continuous minipump. The gist of the method:
as §3

Data set [14] can be described thus: Total drug level in wild type Sprague-Dawley rat brain expressing Abcb1a treated with venlafaxine at 9 mg/kg/day administered through continuous minipump treatment for 3 days by UPLC-MS analysis. Type of data set: ADME, organism-based. The following applies: other: continuous minipump, read-out: Drug uptake. An outline of the steps: as §3
Data set [15] can be described thus: Total brain to plasma partition coefficient of the compound in wild type Sprague-Dawley rat expressing Abcb1a treated with venlafaxine at 9 mg/kg/day administered through continuous minipump treatment for 3 days. In kind it is ADME, organism-based. The settings on record: brain and plasma, other: continuous minipump. An outline of the steps: (§4)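 Kp is total brain concentration divided by total plasma concentration at steady state. Measured after a 3-day subcutaneous osmotic minipump infusion in mdr1a-deficient or wild-type rats or mice, n=3-5. Concentrations determined by UPLC-MS in plasma and in whole-brain homogenate (70% acetonitrile). Mean ± SEM.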

Data set [16] can be described thus: Total plasma concentration in mdr1a-deficient rat treated with venlafaxine at 9 mg/kg/day administered through continuous minipump treatment for 3 days by UPLC-MS analysis. The following applies: other: continuous minipump. In kind it is ADME, organism-based. An outline of the steps: as §3
Data set [17] is described as follows: Total drug level in mdr1a-deficient rat brain treated with venlafaxine at 9 mg/kg/day administered through continuous minipump treatment for 3 days by UPLC-MS analysis. Type of data set: ADME, organism-based. The settings on record: other: continuous minipump, read-out: Drug uptake. An outline of the steps: as §3
Data set [18] is described as follows: Total brain to plasma partition coefficient of the compound in mdr1a-deficient rat treated with venlafaxine at 9 mg/kg/day administered through continuous minipump treatment for 3 days. In kind it is ADME, organism-based. The settings on record: brain and plasma, other: continuous minipump. An outline of the steps: as §4
Data set [19] can be described thus: Total plasma concentration in mdr1a-deficient mouse treated with venlafaxine at 12 mg/kg/day administered through continuous minipump treatment for 3 days by UPLC-MS analysis. In kind it is ADME, organism-based. The settings on record: other: continuous minipump. An outline of the steps: as §3
The nature of data set [20]: Total drug level in mdr1a-deficient mouse brain treated with venlafaxine at 12 mg/kg/day administered through continuous minipump treatment for 3 days by UPLC-MS analysis. Type of data set: ADME, organism-based. The settings on record: other: continuous minipump, read-out: Drug uptake. An outline of the steps: as §3
Data set [21] is described as follows: Total brain to plasma partition coefficient of the compound in mdr1a-deficient mouse treated with venlafaxine at 12 mg/kg/day administered through continuous minipump treatment for 3 days. The settings on record: other: continuous minipump. In kind it is ADME, organism-based. An outline of the steps: as §4
Data set [22] is described as follows: Total plasma concentration in wild type Crl:CF1 mouse expressing Abcb1a mutant treated with venlafaxine at 12 mg/kg/day administered through continuous minipump treatment for 3 days by UPLC-MS analysis. Type of data set: ADME, organism-based. The settings on record: other: continuous minipump. An outline of the steps:
as §3

A short description of data set [23]: Total drug level in wild type Crl:CF1 mouse brain expressing Abcb1a mutant treated with venlafaxine at 12 mg/kg/day administered through continuous minipump treatment for 3 days by UPLC-MS analysis. In kind it is ADME, organism-based. The following applies: other: continuous minipump, read-out: Drug uptake. The gist of the method: as §3
Data set [24] can be described thus: Total brain to plasma partition coefficient of the compound in wild type Crl:CF1 mouse expressing Abcb1a mutant treated with venlafaxine at 12 mg/kg/day administered through continuous minipump treatment for 3 days. In kind it is ADME, organism-based. The settings on record: other: continuous minipump. The gist of the method: as §4
Data set [25] can be described thus: Unbound brain to plasma partition coefficient of the compound in wild type Sprague-Dawley rat expressing Abcb1a treated with venlafaxine at 9 mg/kg/day administered through continuous minipump treatment for 3 days. Type of data set: ADME, organism-based. The settings on record: other: continuous minipump, read-out: K(p,uu,brain). The gist of the method: (§5)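 Kp,uu is (Cbrain,total × fu,brain)/(Cplasma,total × fu,plasma). Total concentrations were measured at steady state after a 3-day subcutaneous minipump infusion in knockout or wild-type animals. Species-matched free fractions came from 5 h, 37°C equilibrium dialysis at 1 µM in naïve plasma and brain homogenate.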

The nature of data set [26]: Unbound brain to plasma partition coefficient of the compound in mdr1a-deficient Sprague-Dawley rat treated with venlafaxine at 9 mg/kg/day administered through continuous minipump treatment for 3 days. Type of data set: ADME, organism-based. The following applies: other: continuous minipump, read-out: K(p,uu,brain). The gist of the method:
as §5

Data set [27] is described as follows: Unbound brain to plasma partition coefficient of the compound in wild type Crl:CF1 mouse expressing Abcb1a mutant treated with venlafaxine at 12 mg/kg/day administered through continuous minipump treatment for 3 days. Type of data set: ADME, organism-based. The settings on record: other: continuous minipump, read-out: K(p,uu,brain). The gist of the method: as §5

A short description of data set [28]: Unbound brain to plasma partition coefficient of the compound in mdr1a-deficient mouse treated with venlafaxine at 12 mg/kg/day administered through continuous minipump treatment for 3 days. Type of data set: ADME, organism-based. The settings on record: other: continuous minipump, read-out: K(p,uu,brain). An outline of the steps: as §5

For `Br.CN(C)CCCC1(c2ccc(F)cc2)OCc2cc(C#N)ccc21` (configuration not stated) [CITALOPRAM HYDROBROMIDE], the fraction unbound (usually free concentration divided by total concentration) at 5 h, 1 µM in data set [1] worked out at 0.32; in data set [10], 0.5; in data set [11], 0.031; in [12], 0.035. Also, the concentration at 72 h in data set [2] is 27 ng/mL; in data set [3], 265 ng/g; in [4] it was 35 ng/mL; in data set [5] it was 1200 ng/g; in [6], 8.8 ng/mL; in data set [7], 191 ng/g. The concentration at 72 h was determined as 8.2 ng/mL in [8] and 361 ng/g in data set [9].

As for `CN(C)CC(c1ccc(O)cc1)C1(O)CCCCC1` (configuration not stated) [DESVENLAFAXINE], the fraction unbound at 5 h, 1 µM was more than 0.99 in [1], 0.89 in [10], 0.35 in data set [11] and 0.45 in data set [12]. Moreover, the concentration at 72 h in [13] worked out at 4.5 ng/mL; in [14], 4.4 ng/g; in data set [16] it was 11 ng/mL; in [17] it was 33 ng/g; in [19] it was 7.5 ng/mL; in data set [20] it was 40 ng/g. The concentration at 72 h in data set [22] is 5.7 ng/mL; in [23], 10 ng/g. Further, the Kp (usually tissue or fluid exposure divided by exposure in the circulation) at 72 h was 1 in data set [15], 3.3 in data set [18], 5.7 in data set [21] and 1.8 in [24]. The Kp uu at 72 h in data set [25] was 0.38; in [26] it was 1.2; in data set [27], 0.8; in data set [28] it was 2.4.

As for `CNCC(c1ccc(OC)cc1)C1(O)CCCCC1` (configuration not stated) [N-DESMETHYLVENLAFAXINE], the fraction unbound at 5 h, 1 µM was 0.8 in data set [1], 0.32 in data set [10], 0.08 in data set [11] and 0.16 in [12]. In addition, the concentration at 72 h was 6.8 ng/mL in data set [13]; 9.3 ng/g in data set [14]; 10 ng/mL in data set [16]; 79 ng/g in data set [17]; 11 ng/mL in [19]; 77 ng/g in data set [20]. The concentration at 72 h in data set [22] worked out at 17 ng/mL; in [23] it was 25 ng/g. Further, the Kp at 72 h in data set [15] came out at 1.4; in [18] it was 8.9; in data set [21], 7; in data set [24], 1.5. Further, the Kp uu at 72 h worked out at 0.34 in [25], 2 in data set [26], 0.29 in [27] and 1.4 in data set [28].
